From PubChem
An excerpt weighted towards active compounds, which were near 2.9% of everything screened.
SIRT5 block: inhibitors of human sirtuin-5 desuccinylase. 330,000 compounds, 1.1% hits. inhibition, % at 15 µM. Q9NXA8. Purified SirT5, succinyl-peptide AMC, trypsin-coupled fluorescence; in the data active = inhibition above about 15%; inconclusive = no clear call, values can overlap the other calls
Target sequence (Q9NXA8 whole entry, looked up): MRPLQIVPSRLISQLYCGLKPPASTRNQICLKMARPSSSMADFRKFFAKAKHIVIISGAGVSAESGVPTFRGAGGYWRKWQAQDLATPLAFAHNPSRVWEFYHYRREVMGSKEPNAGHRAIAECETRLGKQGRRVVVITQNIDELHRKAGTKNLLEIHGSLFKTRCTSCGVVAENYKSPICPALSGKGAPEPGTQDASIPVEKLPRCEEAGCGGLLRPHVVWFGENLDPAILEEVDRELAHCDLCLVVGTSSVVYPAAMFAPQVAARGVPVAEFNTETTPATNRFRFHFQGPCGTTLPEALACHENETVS
E-sel inducer: E-selectin induction on HUVECs. HUVEC E-selectin immunofluorescence imaging; normalized: neutral wells 0, TNF-alpha wells 100. activation, % at 7.58 µM. P16581. 260,000 compounds, 0.37% hits;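 active = mean E-selectin-positive cell signal at least 10% of the positive control, reached in at least 60% of replicates, without over 20% cell loss; inconclusive = no rule given, readout overlaps actives, possibly toxicity-flagged; inactive = the rest, including those meeting only one limit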
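Test system: HUVEC; input: 3,000 HUVEC/well; measured by: immunofluorescence imaging; read-out: % PE-positive cells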
DENV2 CPE: protects cells from dengue virus 2 cytopathic effect; CPE inhibition, % at 9.99 µM; DENV2-infected cells, cytopathic effect rescue, plate reader; 350,000 compounds, 1.7% hits; in the data active = CPE inhibition above about 20%, passing the limit was not always enough; inconclusive = no clear call, values can overlap the other calls; tested in BHK-21 cells;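 also: 0% = median of neutral control wells and 100% = median of positive control wells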
* = called active by the depositor; ? = inconclusive; · = no result given; ! = not active in a repeat.

SMILES | SIRT5 block | E-sel inducer | DENV2 CPE
C[C@@H]1CN([C@H](C)CO)C(=O)c2cc(NS(=O)(=O)c3ccccc3)ccc2O[C@@H]1CN(C)C(=O)NC1CCCCC1 | 9.1 | 116.6* | -1.1
C[C@@H]1CCCCO[C@@H](CN(C)Cc2ccc3c(c2)OCO3)[C@H](C)CN([C@@H](C)CO)C(=O)c2cc(NS(=O)(=O)c3cccs3)ccc2O1 | · | -0.2 | 112.1*!
Cc1ccc(Nc2c([N+](=O)[O-])ccc3nonc23)c(C)c1 | -1.7 | 1.2 | -5.4
COCCCNCCCCOc1cccc(Br)c1 | -3.8 | · | 3.3
Cc1ccc(C(=O)N(Cc2nc(-c3ccc(C)cc3)no2)C(C)C)cc1 | 16.8* | 1.4 | 4.1
COc1ccccc1C(=O)Nc1ccc2c(c1)OC[C@H](C)NC[C@@H](C)[C@@H](OC)CN(C)C2=O | -0.6 | 0.2 | 16.5
COc1ccc(NC(=O)CSc2nnc(Cc3cccs3)n2C)cc1 | -5.7 | 0.2 | -6.1
CC(=O)N1[C@@H](CO)[C@@H](c2ccc(-c3cccc(F)c3)cc2)[C@@H]1CNC(=O)C1CC1 | · | 0.0 | 6.6
CN(Cc1ccco1)C(=O)Cn1ncc2c([nH]c3ccccc32)c1=O | 2.4 | · | 20.0
O=C(O)CSc1c2ccccc2cc2ccccc12 | -2.0 | 0.2 | -8.1
Cc1noc(C)c1S(=O)(=O)Nc1ccc2c(c1)C(=O)N([C@H](C)CO)C[C@@H](C)[C@@H](CN(C)C(=O)CCC(F)(F)F)OCCCC[C@@H](C)O2 | 1.5 | -0.1 | -3.5
C[C@@H]1CN([C@@H](C)CO)C(=O)c2cc(NS(=O)(=O)c3cn(C)cn3)ccc2O[C@@H](C)CCCCO[C@H]1CN(C)C(=O)C1CCCCC1 | -6.1 | -0.1 | 7.6
Cc1ccc(S(=O)(=O)Nc2ccc3c(c2)C(=O)N([C@@H](C)CO)C[C@@H](C)[C@@H](CN(C)S(=O)(=O)c2ccc(Cl)cc2)OCCCC[C@H](C)O3)cc1 | · | 0.0 | -15.4
CSCCC(NS(=O)(=O)c1ccc2c(c1)Cc1cc(S(=O)(=O)NC(CCSC)C(=O)O)ccc1-2)C(=O)O (centres undefined) | 6.2 | 1.2 | -7.9
Cc1ccc(N(C(=O)c2nsc(Cl)c2Cl)C(C(=O)NC2CCCC2)c2ccc(O)cc2)cc1C (centres undefined) | -2.8 | · | 83.8*
Cc1ccc(CNC(=O)CCC(=O)N2CC(C)Oc3ccc(Cl)cc32)cc1 (centres undefined) | -13.7 | 2.4 | 0.1
CC=Cc1ccc2n(c1=O)C[C@H]1[C@H](CO)[C@@H](C(=O)NC3CCC3)N(CC)[C@@H]21 (mixture of isomers) | -1.1 | -0.2 | 3.2
Cc1cc(OCC(=O)NC2CC(C)(C)NC(C)(C)C2)c(C)cc1Br | -0.8 | 0.0 | 42.1*
O=C(NN(CC(O)COc1ccccc1)CC(O)COc1ccccc1)c1ccccc1 (centres undefined) | -2.5 | · | -0.5
O=C(Cc1cccs1)NNC(=S)NC(=O)c1ccco1 | 0.8 | · | 0.7
COP(=O)(OC)OC(C(=O)c1ccccc1)c1ccc(Cl)cc1 (centres undefined) | 1.5 | 0.1 | ·
O=C(COc1cccc(NC(=O)c2ccccc2)c1)c1ccccc1 | 0.7 | · | 0.1
COc1ccc(-c2cn3c(n2)CCC3)cc1 | -0.4 | · | ·
C[C@@H]1CCCCO[C@H](CN(C)S(=O)(=O)c2ccc(Cl)cc2)[C@@H](C)CN([C@H](C)CO)C(=O)c2cc(NS(=O)(=O)c3ccc(Cl)cc3)ccc2O1 | · | 0.6 | -1.4
COc1cc(C)c(NC(=O)c2cc(C3CC3)nc3c2cnn3C(C)C)cc1OC | 0.0 | · | ?
SMILES | SIRT5 block | E-sel inducer | DENV2 CPE
CCCC(=O)Nc1ccc2c(c1)C(=O)N(C)C[C@@H](OC)[C@H](C)CN(Cc1ccccn1)[C@@H](C)CO2 | 5.5 | -0.1 | 10.3
O=S(=O)(c1ccccc1)N1N=C(c2ccccc2)CC1c1ccccc1 (centres undefined) | -1.8 | · | -0.9
CN1C(=O)[C@H]2[C@@H](/C=C/c3ccccc3)N3C(=O)CN(CCO)C(=O)[C@@]3(Cc3ccccc3)[C@H]2C1=O | -2.2 | 0.0 | 9.2
O=C(C[C@H]1CC[C@@H]2[C@H](COC[C@H](O)CN2S(=O)(=O)c2cccc(Cl)c2)O1)N1CCCCC1 | · | 0.0 | -0.9
CC(=O)Nc1c(F)cc(Br)cc1F | -1.2 | 0.0 | 12.3
CCCC#Cc1ccc2c(c1)O[C@H](CN(C)C(=O)c1ccccc1F)[C@@H](C)CN([C@H](C)CO)S2(=O)=O | 14.2 | -0.2 | 14.8
COc1cccc(NC2=C(C#N)C(=O)NC(c3cccc(OC)c3O)S2)c1 (centres undefined) | 5.1 | · | -1.1
C[C@@H]1CN([C@H](C)CO)S(=O)(=O)c2ccc(C#Cc3cccc(F)c3)cc2O[C@@H]1CN(C)C(=O)NC1CCCCC1 | 17.4* | 0.1 | -0.8
COc1ccc(CC(=O)NCc2nnc(SCC(=O)c3ccc(OC)cc3)n2C)cc1 | -6.2 | · | ·
O=C(NCC(=O)N1CCN(C(=O)c2ccco2)CC1)c1ccc(Br)cc1 | -3.2 | -0.2 | -4.0
O=C(C[C@H]1C=C[C@@H](NC(=O)Nc2ccc(C(F)(F)F)cc2)[C@@H](CO)O1)NCc1ccccn1 | -0.7 | 0.0 | 20.1*
CN1CCCC1c1cccnc1 (centres undefined) | 0.0 | · | 116.9*
COc1ccc(OCCNC(=O)C2(C)CCN2Cc2ccc3ccccc3c2)cc1 (centres undefined) | · | -0.1 | -3.6
C[C@H](O)C#Cc1ccc([C@@H]2[C@@H](CO)N3CCCCN(C(=O)c4cccc(F)c4)C[C@H]23)cc1 | -2.8 | -0.6 | -6.9
COc1ccc(S(=O)(=O)Nc2ccc3c(c2)CC(=O)N([C@H](C)CO)C[C@H](C)[C@@H](CN(C)C(=O)NC2CCCCC2)O3)cc1 | -4.7 | 53.2* | 3.3
OC[C@H]1[C@H](c2ccc(-c3ccccc3)cc2)[C@@H]2CN(CCC(F)(F)F)CCCCN12 | 27.1* | 2.0 | 8.1
O=C(C[C@@H]1CC[C@H]2[C@@H](COC[C@H](O)CN2CC2CCCCC2)O1)NCC1CC1 | -3.1 | 0.1 | 0.4
O=C(C[C@H]1CC[C@H]2[C@@H](COC[C@@H](O)CN2CC2CCCCC2)O1)NCC1CC1 | 0.8 | 0.1 | 27.2*
Cc1noc(C)c1NC(=O)N(C)C[C@@H]1Oc2c(NC(=O)c3ccc(-c4nccs4)cc3)cccc2C(=O)N([C@H](C)CO)C[C@@H]1C | -0.8 | · | 33.2*
C[C@H]1CN([C@@H](C)CO)S(=O)(=O)c2ccc(C#Cc3ccc(F)cc3)cc2O[C@@H]1CN(C)C(=O)NC1CCCCC1 | 18.1* | -3.4 | 4.6
O=S(=O)(c1ccc(F)cc1)N1CCCCN2[C@H](C1)[C@H](c1ccc(-c3ccccc3F)cc1)[C@@H]2CO | 16.9* | · | -1.4
COCc1cc(N2CCNC[C@@H]2C)ccc1N1CCN(Cc2ccccc2)[C@@H](C)C1 | -1.7 | 0.1 | 12.1
O=C(Nc1ccccc1F)N1CCCCN2[C@H](CO)[C@H](c3ccc(-c4cccnc4)cc3)[C@H]2C1 | -1.7 | 0.2 | 26.9*
COc1ccc(CC(=O)NC(C)c2nnc(SCCOc3ccc(OC)cc3)n2C)cc1 (centres undefined) | 29.3* | · | ·
O=S(=O)(NCC1CCN(c2ccc(S(=O)(=O)N3CCOCC3)cc2)CC1)c1ccc(F)cc1 | 0.7 | · | 4.1
OC[C@@H]1[C@@H](c2ccccc2)C2(CN(Cc3nccs3)C2)N1Cc1ccccc1 | 8.1 | 0.1 | 20.0*
